The source of these data is publication PMC8059355 (ACS infectious diseases, 2020).

SMILES strings stand for the structures. Entries after “also recorded” stand apart in the source; their conditions may differ. Read-outs that look alike come from different tables or passages of the source.

Data set [1] concerns L. amazonensis intracellular amastigotes. Format: cell-based, Leishmania amazonensis. The note with it: read-out: intracellular amastigotes, EC50 ± SE.
The subject of data set [2] is L. tarentolae axenic amastigotes. The data set is described as follows: alamarBlue assay, L. tarentolae axenic amastigotes. Format: cell-based, Leishmania tarentolae. The note with it: read-out: L. tarentolae axenic amastigotes EC50 ± SE. The gist of the method:
(§1)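 Axenic amastigotes were exposed to a compound dilution series and growth was measured with 10% alamarBlue, fluorescence at 530 nm excitation and 570 nm emission. Each plate held three technical replicates, with at least three biological repeats. Percent growth relative to untreated control was plotted against log10 concentration. EC50 per repeat was fitted by sigmoidal variable-slope nonlinear regression and reported as mean ± SE.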

Data set [3] has as its system purified L. tarentolae tubulin. The data set is described as follows: turbidity tubulin polymerization assay, purified L. tarentolae tubulin. Format: biochemical, Leishmania tarentolae. The settings on record: read-out: L. tarentolae tubulin polymerization EC50 (estimated); 3 mg/mL tubulin, A340, 30 °C.
Data set [4] relates to Cryptosporidium parvum. The settings on record: read-out: Cryptosporidium parvum EC50; cited from earlier work.
In data set [5] the test system is L. amazonensis promastigotes and amastigotes. In words: microscopy of cell division in L. amazonensis promastigotes and amastigotes. Format: cell-based, Leishmania amazonensis. The note with it: 48 h at the EC50 72h concentration; for increase in parasites in mid-cell division, promastigotes: compared to DMSO control.
Data set [6] relates to RAW 264.7 cells.
Data set [7] concerns purified L. tarentolae tubulin. In words: chemical cross-linking with SW22 probe and competition, fluorescent tubulin band. Format: binding, Leishmania tarentolae. The settings on record: for competition with SW22 probe for tubulin, fluorescent band: fully purified tubulin, competitor at 100-fold excess.
Data set [8] concerns Neospora caninum. The note with it: read-out: Neospora caninum EC50; cited from earlier work.
The subject of data set [9] is blood-stage P. falciparum. In words: Malaria SYBR green I fluorescence. Type of data set: cell-based, Plasmodium falciparum. The note with it: read-out: P. falciparum EC50 ± SE, 3D7, MSF assay.
Data set [10] relates to Entamoeba histolytica trophozoite. The settings on record: cited from earlier work.
Data set [11] relates to blood-stage Trypanosoma brucei. The data set is described as follows: CellTiter-Glo luminescent assay, T. brucei. Format: cell-based. The note with it: read-out: T. brucei EC50 ± SE.
Data set [12] deals with L. amazonensis promastigotes. The data set is described as follows: alamarBlue assay, L. amazonensis promastigotes. Type of data set: cell-based, Leishmania amazonensis. The settings on record: read-out: Promastigote EC50 ± SE, 72 h.
The subject of data set [13] is L. donovani axenic amastigotes. In words: alamarBlue assay, L. donovani axenic amastigotes. Type of data set: cell-based, Leishmania donovani. The settings on record: read-out: L. donovani axenic amastigotes, EC50 ± SE, 72 h. The gist of the method:
as §1

Data set [14] has as its system L. amazonensis axenic amastigotes. Format: cell-based, Leishmania amazonensis. The settings on record: 24 h at the EC50 72h, densitometry of Western blots.
The test system of data set [15] is L. amazonensis promastigotes. The data set is described as follows: microscopy of promastigote morphology. Type of data set: cell-based, Leishmania amazonensis. The note with it: compared to DMSO control; for increase in pear-shaped promastigotes: 48 h at the EC50 72h; for increase in flagella length: promastigotes, 24 h at the EC50 72h.
For data set [16], the system named is L. amazonensis axenic amastigotes. Format: cell-based, Leishmania amazonensis. The settings on record: for EC50: Leishmania amazonensis, 72 h, read-out: EC50 ± SE.
In data set [17] the test system is L. amazonensis. In words: paclitaxel EC50 72h for La. Type of data set: cell-based. The note with it: Leishmania amazonensis, read-out: EC50 72h for La.
Where [18] appears, read: L. amazonensis intracellular amastigotes in RAW 264.7 cells, 72 h, luciferase.

Take `N#Cc1nc(-c2ccccc2)oc1S(=O)(=O)c1ccc(Cl)cc1` [MMV676412]: the EC50 in [1] (setting [18]) is over 2000 nM.

Turning to `CCc1c(C)nc(-n2nc(C)cc2NC(=O)c2ccccc2SC)[nH]c1=O` [MMV676477], the EC50 was 11 ± 1.3 nM in data set [2]; 500 ± 100 nM in data set [3]; 220 nM in [4]; 13 nM in [8]; 500 ± 20 nM in [1] (setting [18]); 420 ± 19 nM in data set [9]. Further, the EC50 worked out at 190 ± 8.7 nM in data set [11], 2400 ± 35 nM in data set [12] and 1300 ± 210 nM in data set [13]. Further, the “increase in parasites in mid-cell division, promastigotes” value in data set [5] is given as ~ 2 fold. In [6], this compound returned a half-maximal cytotoxic concentration (CC50) of 2200 ± 410 nM. Moreover, the “competition with SW22 probe for tubulin, fluorescent band” value in [7] is reported as “significantly dimmer”. Further, the “Entamoeba histolytica trophozoite proliferation at 10 μM” value in [10] was 56%. Besides, the “proportion of cellular polymeric tubulin” value in data set [14] is on record as “significantly increased”. In data set [15], the “increase in pear-shaped promastigotes” value was determined as 2 fold. Also, the “increase in flagella length” value in data set [15] was ~ 1.5 fold.

On to `CSc1ccccc1C(=O)Oc1cc(C)nc(-n2nc(C)cc2N)n1` [SW10], for which the cytotoxic concentration (CC50) in data set [6] was over 10000 nM. In [7] (L. tarentolae tubulin still including some additional proteins, SW22 probe), the “dimming of the fluorescent tubulin band in presence of competitor” value is recorded as “No apparent dimming”. Besides, in data set [7], the “competition with SW22 probe for tubulin, fluorescent band” value is reported as “no apparent competition”. The “antileishmanial activity (in words)” value in [16] (L. amazonensis) was “essentially inactive; also recorded: nearly inactive”. Further, the EC50 in [12] is over 50000 nM.

With `C#CCOc1ccc(C(=O)c2ccc(C(=O)Nc3cc(C)nn3-c3nc(C)c(CC)c(=O)[nH]3)cc2)cc1` [SW22, N-(1-(5-ethyl-4-methyl-6-oxo-1,6-dihydropyrimidin-2-yl)-3-methyl-1H-pyra-zol-5-yl)-4-(4-(prop-2-yn-1-yloxy)benzoyl) benzamide], the CC50 in data set [6] came out at 1300 ± 42 nM. In addition, in data set [12], the half-maximal effective concentration (EC50) stood at 6700 ± 53 nM.

As to `CCc1c(C)nc(-n2nc(C)cc2NC(=O)c2ccc(F)c(Cl)c2)[nH]c1=O` [SW41], the CC50 in data set [6] was 2400 ± 100 nM. The concentration for a half-maximal effect (EC50) is 220 ± 13 nM in data set [1] (setting [18]), 780 ± 29 nM in data set [12] and 310 ± 38 nM in [13].

For `C[C@@H]1[C@H](O)[C@@H](C)/C=C/C=C/C=C/C=C/C=C/C=C/C=C/[C@H](O[C@@H]2O[C@H](C)[C@@H](O)[C@H](N)[C@@H]2O)C[C@@H]2O[C@](O)(C[C@@H](O)C[C@@H](O)[C@H](O)CC[C@@H](O)C[C@@H](O)CC(=O)O[C@H]1C)C[C@H](O)[C@H]2C(=O)O` [amphotericin B, reference compound], the half-maximal effective concentration (EC50) in data set [16] is 53 ± 4.4 nM; in data set [1] (Leishmania amazonensis, RAW264.7, 72 h) it was 65 ± 26 nM.

Turning to `CC(C)(C)[C@H]1CC[C@H](CC2=C(O)C(=O)c3ccccc3C2=O)CC1` [buparvaquone], the 50% effective concentration (EC50) in data set [16] is 12 ± 1.1 nM.

In the case of `C[C@]1(COc2ccc(N3CCC(Oc4ccc(OC(F)(F)F)cc4)CC3)cc2)Cn2cc([N+](=O)[O-])nc2O1` [delamanid], the EC50 in data set [16] was 31 ± 3.5 nM.

As to `CCCCCCCCCCCCCCCCOP(=O)([O-])OCC[N+](C)(C)C` [miltefosine], the “effect on L. amazonensis cell division” value in [5] is recorded as “did not affect L. amazonensis cell division”. Further, in data set [16], the concentration for a half-maximal effect (EC50) was 1200 ± 280 nM. In data set [15], the “increase in pear-shaped promastigotes” value is on record as “did not affect” and the “increase in flagella length” value is listed as “did not affect”.

Turning to `CC(=O)Oc1ccccc1C(=O)Nc1ncc([N+](=O)[O-])s1` [nitazoxanide], the EC50 in [16] was 590 ± 100 nM.

As for `CC(=O)O[C@H]1C(=O)[C@@]2(C)[C@H]([C@H](OC(=O)c3ccccc3)[C@]3(O)C[C@H](OC(=O)[C@H](O)[C@@H](NC(=O)c4ccccc4)c4ccccc4)C(C)=C1C3(C)C)[C@]1(OC(C)=O)CO[C@@H]1C[C@@H]2O` [paclitaxel], in data set [3], the EC50 was 1300 ± 100 nM. Also, the “increase in parasites in mid-cell division, promastigotes” value in data set [5] is recorded as ~ 2 fold. Also, in [17], the EC50 was 760 ± 8.3 nM. For the same compound, in [14], the “proportion of cellular polymeric tubulin” value is reported as “significantly increased”. In data set [15], the “increase in pear-shaped promastigotes” value was 2 fold and the “increase in flagella length” value was ~ 1.5 fold.
